Source: PubChem BioAssay
Most compounds without a hit are left out; they make up all but 1.7% or so of the library.
CSN deneddyl inh: inhibitors of CSN-mediated cullin deneddylation, primary screen, biochemical, fluorescence polarization, uHTS; inhibition, % at 12.5 µM; 0.38% of 360,000 active; AID 651999, 2013; Purified CSN, SCF-Nedd8-OG deneddylation;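 active means pattern-corrected inhibition above about 35%, with an unprinted fluorescence ratio check between 0.5 and 1.5, limit read from the data, passing the limit was not always enough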
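Test system: Human Csn5 produced in HEK293T cells | Compound: 12.5 µM single point | Times: 90 min, room temperature | Signal: Fluorescence polarization readout | Read-out basis: % inhibition of substrate cleavage by Csn5 | Controls: no-enzyme wells high, enzyme-with-substrate wells low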
IDE act: human IDE activators in live cells, primary screen, fluorescence polarization, HEK cells, FAbeta-B substrate; AID 493087, 2011; 0.073% of 340,000 active; activation, % at 5.96 µM; FAbeta-B cleavage; 0% vehicle, 100% cell-free pure enzyme wells;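 active means activation above the mean of all tested compounds plus 3 SD, set per screening campaign, cut at about 17% in these data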
Target sequence (P14735 whole entry, looked up): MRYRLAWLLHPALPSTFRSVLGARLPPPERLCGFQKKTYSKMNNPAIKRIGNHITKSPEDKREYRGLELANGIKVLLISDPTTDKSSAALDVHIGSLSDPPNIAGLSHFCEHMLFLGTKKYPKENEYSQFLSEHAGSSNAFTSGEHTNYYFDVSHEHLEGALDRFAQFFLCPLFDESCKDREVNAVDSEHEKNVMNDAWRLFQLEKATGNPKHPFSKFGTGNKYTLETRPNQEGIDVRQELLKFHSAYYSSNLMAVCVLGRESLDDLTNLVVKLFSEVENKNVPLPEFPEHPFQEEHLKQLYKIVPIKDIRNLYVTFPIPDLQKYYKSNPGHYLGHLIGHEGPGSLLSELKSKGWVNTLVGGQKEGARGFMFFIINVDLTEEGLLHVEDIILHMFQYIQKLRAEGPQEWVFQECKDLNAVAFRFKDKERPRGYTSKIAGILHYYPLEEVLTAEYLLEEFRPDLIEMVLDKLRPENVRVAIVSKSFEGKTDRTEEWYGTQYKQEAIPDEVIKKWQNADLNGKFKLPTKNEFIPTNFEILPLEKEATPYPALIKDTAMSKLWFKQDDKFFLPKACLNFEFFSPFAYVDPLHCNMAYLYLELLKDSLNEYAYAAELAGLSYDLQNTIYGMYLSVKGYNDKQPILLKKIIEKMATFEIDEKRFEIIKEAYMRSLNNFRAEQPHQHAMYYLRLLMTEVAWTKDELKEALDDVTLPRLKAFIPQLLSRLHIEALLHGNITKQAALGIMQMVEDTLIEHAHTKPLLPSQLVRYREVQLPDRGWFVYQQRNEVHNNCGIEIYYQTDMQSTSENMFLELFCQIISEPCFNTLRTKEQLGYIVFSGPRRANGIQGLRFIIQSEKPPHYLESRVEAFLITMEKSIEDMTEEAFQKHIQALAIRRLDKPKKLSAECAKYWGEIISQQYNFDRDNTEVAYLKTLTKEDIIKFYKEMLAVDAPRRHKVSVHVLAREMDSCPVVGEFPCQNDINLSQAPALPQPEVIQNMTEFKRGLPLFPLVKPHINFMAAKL
TPT1 inhibitor: Candida albicans TPT1 enzyme inhibitors, primary screen, biochemical, fluorescence polarization; 0.81% of 300,000 active; AID 1962, 2009; inhibition, % at 5 µM; recombinant caTPT1, FP RNA substrate dephosphorylation; tRNA 2'-phosphotransferase TPT1 (Candida albicans SC5314);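 active means inhibition above the mean of all tested compounds plus 3 SD, set per screening campaign, cut at about 24% in these data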
IDE cell inh: human IDE inhibitors in live cells, primary screen, fluorescence polarization, HEK cells, FAbetaB substrate; Insulin-degrading enzyme (Homo sapiens), P14735; FAbetaB cleavage; inhibition, % at 5.59 µM; 0.41% of 320,000 active; AID 434962, 2010;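 active means percent inhibition above the average of all tested compounds plus 3 SD, set per screening campaign, cut at about 16% in these data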;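 further: IDE supplied by intact live HEK cells; FP after avidin binding of uncleaved biotin substrate so inhibition keeps polarization high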
Rpn11 inh: Rpn11 (PSMD14) deubiquitinase inhibitors, primary screen, biochemical, fluorescence polarization, uHTS; inhibition, % at 20 µM; human 26S proteasome, Ub4-pepOG fluorescence polarization; 20S core pre-blocked with epoxomicin; 0.59% of 360,000 active; AID 588493, 2011;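 active means inhibition at 20 µM, scaled to each plate's controls, above about 33%, limit read from the data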
HNF4A DNA FP: change in binding of human HNF4A to DNA, primary screen, biochemical, fluorescence polarization, FITC-DNA | activity change, % at 10 µM | 0.3% of 360,000 active | 1 h; in the data active means activity change above about 30%, passing the limit was not always enough
Rpn11 inh conf: Rpn11 (PSMD14) deubiquitinase inhibitors, confirmation, biochemical, fluorescence polarization, single concentration; purified human 26S proteasome, Ub4-pepOG fluorescence polarization; proteasome pretreated with epoxomicin; 29% of 1,900 active; shares compounds with Rpn11 inh; inhibition, % at 20 µM
MMP-2 counter-1: MMP-2 enzyme inhibition, confirmation, counter-screen for RPN11 inhibitor project, biochemical, fluorescence, single concentration; shares compounds with Rpn11 inh; recombinant MMP-2, FRET peptide cleavage fluorescence; inhibition, % at 20 µM; 4% of 1,900 active;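 further: human MMP-2 activated beforehand with APMA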
Thrombin inh: bovine thrombin protease inhibition, confirmation, counter-screen for Rpn11 inhibitor project, biochemical, fluorescence polarization, single concentration; 13% of 1,900 active; inhibition, % at 20 µM; bovine thrombin cleavage of Ub4-pepOG; shares compounds with Rpn11 inh;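 active means mean inhibition at least 40% at 20 µM, or signal 3 deviations below plate average, so some actives read negative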
CSN5 deneddyl: Csn5 deneddylation inhibitors, confirmation, biochemical, fluorescence polarization, single concentration, SCF-Nedd8OG substrate | shares compounds with CSN deneddyl inh | Csn5 deneddylation of SCF-Nedd8OG, 90 min | inhibition, % at 16.6 µM | 62% of 540 active; in the data active means inhibition above about 50%
MMP-2 counter-2: MMP-2 protease inhibition counter-screen, confirmation, counter-screen for CSN deneddylation inhibitor project, biochemical, fluorescence, single concentration; recombinant MMP-2, FRET substrate fluorescence, 60 min; inhibition, % at 16.6 µM; 33% of 540 active; shares compounds with CSN deneddyl inh;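 active means corrected plate-normalized z-score of 5 or more, or -5 or less, or inhibition of 15% or more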
Thrombin cntr: counter-screen for CSN deneddylation inhibitors: bovine thrombin inhibition; bovine thrombin cleavage of Ub4-pepOG, fluorescence polarization; inhibition, % at 16.6 µM; shares compounds with CSN deneddyl inh; 49% of 540 active;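 active means inhibition at or above a set limit, with a fluorescence interference ratio between 0.5 and a set maximum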
Each line names hits and unclear results; the compound was inactive in the other large screens (follow-up assays come after a bar, where shown). Unless noted, no stated cut-off is given here; in the data, active means inhibition above about 40%; inactive means the rest.

NC(=O)c1sc2nc3c(c(-c4ccco4)c2c1N)CCC3	none
CN(C)c1ccc(/C=C/c2cc[n+](C)cc2)cc1	CSN deneddyl inh 51, HNF4A DNA FP 68 (not shown: Rpn11 inh) | CSN5 deneddyl 55 | MMP-2 counter-2 -34 | Thrombin cntr 58
CCN(CC)S(=O)(=O)c1ccc(C)c(NC(=S)N2CCN(Cc3ccc4c(c3)OCO4)CC2)c1	none
CC(=O)NC1=NC(=O)/C(=C/c2cc(C)n(-c3cccc(C(=O)O)c3)c2C)S1	CSN deneddyl inh 61, Rpn11 inh 136, HNF4A DNA FP 49 (no result: IDE act, TPT1 inhibitor, IDE cell inh) | Rpn11 inh conf active | MMP-2 counter-1 40 | Thrombin inh 136 | CSN5 deneddyl inactive | MMP-2 counter-2 16 | Thrombin cntr 53
CCN(c1ccccc1)S(=O)(=O)c1cccc(C(=O)Nc2ccc(C)cn2)c1	none
COc1ccc([C@@H]2C[C@H]3[C@@H](CN2S(=O)(=O)c2ccccc2)C(=O)C[C@@H](c2cccc(Cl)c2)N3S(=O)(=O)c2ccc(C)cc2)cc1	none (no result: IDE act, TPT1 inhibitor, IDE cell inh)
CC[N+](CC)(CC)CCCCOc1ccc2c(c1)C(=O)c1cc(OCCCC[N+](CC)(CC)CC)ccc1-2	none
O=C(Nc1cccc(-c2cnc3ccccc3n2)c1)c1cccc(NC(=O)c2ccco2)c1	CSN deneddyl inh 41, Rpn11 inh 74 | MMP-2 counter-2 inactive | Thrombin cntr 17
O=C(COc1ccc(Cl)cc1Cl)Nc1ccc(C(=O)Nc2ccccc2C(=O)O)cc1	CSN deneddyl inh 52 | CSN5 deneddyl 75 | MMP-2 counter-2 20 | Thrombin cntr inactive
O=C(Oc1ccccc1F)c1ccc2c(=O)n3c(nc2c1)CCC3	none
CCCCNC1=CC(=O)C(=O)c2ccccc21	CSN deneddyl inh 48 | CSN5 deneddyl 87 | MMP-2 counter-2 inactive | Thrombin cntr inactive
NC(=O)c1ccc(Oc2ccc3c(c2)CCC3)c([N+](=O)[O-])c1	none
Cc1ccc(S(=O)(=O)Oc2ccc(/C=C3/C(=N)N4C(=NC3=O)SN=C4S(C)(=O)=O)cc2)cc1	none
O=C(Nc1nc(-c2ccco2)c(-c2ccco2)s1)c1ccc(F)cc1F	CSN deneddyl inh 45 (no result: TPT1 inhibitor, IDE cell inh) | CSN5 deneddyl 103 | MMP-2 counter-2 inactive | Thrombin cntr inactive
C=CCn1c(C(CCCC)CC(O)COCC(C)C)n[nH]c1=S (stereo not given)	none
C=CCn1c(SCC(=O)N(C)C2CCS(=O)(=O)C2)nc2ccccc2c1=O (stereo not given)	none
O=C(CCN1C(=O)C2CCCCC2C1=O)Nc1nc(-c2ccccc2)cs1 (stereo not given)	none
CC[n+]1ccccc1/C=C/c1ccc(N(C)C)cc1	CSN deneddyl inh 38, Rpn11 inh 96, HNF4A DNA FP 50 (no result: TPT1 inhibitor, IDE cell inh) | Rpn11 inh conf 84 | MMP-2 counter-1 inactive | Thrombin inh 88 | CSN5 deneddyl 65 | MMP-2 counter-2 -73 | Thrombin cntr 46
CC(C)c1ccc(OCC(=O)N(Cc2ccccc2)c2ccccn2)cc1	Rpn11 inh 43 | Rpn11 inh conf inactive | MMP-2 counter-1 inactive | Thrombin inh inactive
O=C(CCCN1C(=O)/C(=C/c2ccco2)SC1=S)Nc1ccccc1C(=O)O	CSN deneddyl inh 39, Rpn11 inh 68 | Rpn11 inh conf inactive | MMP-2 counter-1 inactive | Thrombin inh inactive | CSN5 deneddyl 83 | MMP-2 counter-2 25 | Thrombin cntr 32
CCn1c(SCC(=O)Nc2sc3c(c2C#N)CCCC3)nnc1-c1ccncc1	none
Cc1c(Br)c(=O)oc2c(Br)c(O)c(O)cc12	CSN deneddyl inh 40 | MMP-2 counter-2 inactive | Thrombin cntr 29
N#CC(C#N)=C(N)/C(C#N)=C/c1cc(O)c(O)c(O)c1	CSN deneddyl inh 122 (not shown: Rpn11 inh) | CSN5 deneddyl inactive | MMP-2 counter-2 inactive | Thrombin cntr 57
O=C(CCN1C(=O)/C(=C/c2ccco2)SC1=S)Nc1ccc(O)cc1C(=O)O	CSN deneddyl inh 43 (no result: TPT1 inhibitor, IDE cell inh) | CSN5 deneddyl 77 | MMP-2 counter-2 inactive | Thrombin cntr inactive
